Assay results gathered from unrelated publications.
Lines come from different studies, so protocols differ.
Observed: cell growth or viability

`COC(=O)c1c(C)ncn1CC(c1c[nH]c2ccccc12)c1c[nH]c2ccccc12` gave a CC50 of greater than 20 µM (HaCaT; MTS; 24 h).
With `Cc1ccc(C(=O)Nc2ccc(S(=O)(=O)O)c3cc(S(=O)(=O)O)cc(S(=O)(=O)O)c23)cc1NC(=O)c1cccc(NC(=O)Nc2cccc(C(=O)Nc3cc(C(=O)Nc4ccc(S(=O)(=O)O)c5cc(S(=O)(=O)O)cc(S(=O)(=O)O)c45)ccc3C)c2)c1` the CC50 was greater than 64 µM (MRC-5 SV2; resazurin; 72 h).
`CCCCCCCCCCCCCCCCOP(=O)([O-])OCC[N+](C)(C)C` has a CC50 of greater than 20 µM (HaCaT; MTS; 24 h).
`Cc1cn([C@H]2C[C@H](N=[N+]=[N-])[C@@H](CO)O2)c(=O)[nH]c1=O` gave a CC50 of greater than 200 µg/mL (CEM-GFP; MTT; 48 h).
For `O=C(N[C@@H](Cc1ccccc1)C(=O)c1ncc(-c2ccccc2)o1)[C@H](Cc1ccccc1)NC(=O)N1CCOCC1`, the CC50 was greater than 64 µM (MRC-5 SV2).
The CC50 of `Cc1ncnc2c1c(SC(F)(F)F)cn2[C@@H]1O[C@H](CO)[C@@H](O)[C@H]1O` is reported as 36.8 µM (MRC-5 SV2; resazurin; 72 h).
`N=C(N)c1ccc(/N=N/Nc2ccc(C(=N)N)cc2)cc1` has a CC50 of greater than 64 µM (MRC-5 SV2; resazurin; 72 h).
For `O=C(N[C@@H](Cc1ccccc1)C(=O)c1cn(COCc2ccccc2)nn1)[C@H](Cc1ccccc1)NC(=O)N1CCOCC1`, the CC50 was greater than 64 µM (MRC-5 SV2).
`C[C@@H]1O[C@@H](OC[C@H]2O[C@@H](Oc3c(-c4ccc(O)c(O)c4)oc4cc(O)cc(O)c4c3=O)[C@H](O)[C@@H](O)[C@@H]2O)[C@H](O)[C@H](O)[C@H]1O` gave a CC50 of greater than 250 µg/mL (CEM-GFP; MTT; 48 h).
The CC50 of `CCOC(=O)c1cn(CC(c2cn(C)c3ccc(C)cc23)c2cn(C)c3ccc(C)cc23)c(C)c1C(=O)OC` is reported as greater than 20 µM (HaCaT; MTS; 24 h).
For `O=C(N[C@@H](Cc1ccccc1)C(=O)c1ncc(-c2ccccc2)s1)[C@H](Cc1ccccc1)NC(=O)N1CCOCC1`, the CC50 was greater than 64 µM (MRC-5 SV2).
